Test results from ChEMBL document CHEMBL5058577, “EUbOPEN Chemogenomics Library 2 (Multiplex)” (2022).

Tested on: HEK-293T
Test: Multiplex assay against HEK293T
Format: toxicity, cell-based
Details: human
Outline: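 Tubulin, mitochondrial-mass and membrane-permeability phenotypes are per cents of healthy-nucleus cells. Cells were gated by CellPathfinder machine learning into Hoechst high-intensity objects or normal cells, normal cells into healthy, pyknosed or fragmented nuclei, and pyknosed cells into mitotic or apoptotic. Before that, live cells stained at seeding with Hoechst33342, BioTracker Green Microtubule Cytoskeleton Dye, MitoTracker Red and Annexin V Alexa Fluor 680 were imaged on a CQ1 microscope at 37°C and 5% CO2 after compound addition.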

[1] = 12 h, 1 µM, compound concentration 1 uM, replicate 1
[2] = 12 h, 1 µM, compound concentration 1 uM, replicate 2
[3] = 12 h, 10 µM, compound concentration 10 uM, replicate 1
[4] = 12 h, 10 µM, compound concentration 10 uM, replicate 2
[5] = 24 h, 1 µM, compound concentration 1 uM, replicate 1
[6] = 24 h, 1 µM, compound concentration 1 uM, replicate 2
[7] = 24 h, 10 µM, compound concentration 10 uM, replicate 1
[8] = 24 h, 10 µM, compound concentration 10 uM, replicate 2
[9] = 48 h, 1 µM, compound concentration 1 uM, replicate 1
[10] = 48 h, 1 µM, compound concentration 1 uM, replicate 2
[11] = 48 h, 10 µM, compound concentration 10 uM, replicate 1
[12] = 48 h, 10 µM, compound concentration 10 uM, replicate 2

COc1ccccc1N1CCN(C[C@@H](C(=O)NC(C)(C)C)c2ccccc2)CC1.Cl.Cl
Population Apoptotic (%) [1]: 24%
Population Fragmented Nuclei (%) [1]: 7%
Population Healthy Nuclei (%) [1]: 77%
Population Hoechst High Intensity Objects (%) [1]: 7%
Population Membrane Permeable-Phenotype (%) [1]: 0%
Population Mitochondria Different-Phenotype (%) [1]: 48%
Population Mitotic Cells (%) [1]: 75%
Population Normal (%) [1]: 92%
Population Pyknosed Nuclei (%) [1]: 14%
Population Tubulin-Different-Phenotype (%) [1]: 47%
Total Cell Count [1]: 434
Population Apoptotic (%) [2]: 42%
Population Fragmented Nuclei (%) [2]: 4%
Population Healthy Nuclei (%) [2]: 76%
Population Hoechst High Intensity Objects (%) [2]: 6%
Population Mitochondria Different-Phenotype (%) [2]: 77%
Population Mitotic Cells (%) [2]: 57%
Population Normal (%) [2]: 93%
Population Pyknosed Nuclei (%) [2]: 19%
Population Tubulin-Different-Phenotype (%) [2]: 35%
Total Cell Count [2]: 300
Population Apoptotic (%) [3]: 62%
Population Fragmented Nuclei (%) [3]: 7%
Population Healthy Nuclei (%) [3]: 69%
Population Hoechst High Intensity Objects (%) [3]: 7%
Population Membrane Permeable-Phenotype (%) [3]: 0%
Population Mitochondria Different-Phenotype (%) [3]: 88%
Population Mitotic Cells (%) [3]: 37%
Population Normal (%) [3]: 92%
Population Pyknosed Nuclei (%) [3]: 23%
Population Tubulin-Different-Phenotype (%) [3]: 74%
Total Cell Count [3]: 333
Population Apoptotic (%) [4]: 58%
Population Fragmented Nuclei (%) [4]: 5%
Population Hoechst High Intensity Objects (%) [4]: 16%
Population Mitochondria Different-Phenotype (%) [4]: 79%
Population Mitotic Cells (%) [4]: 41%
Population Normal (%) [4]: 83%
Population Pyknosed Nuclei (%) [4]: 25%
Population Tubulin-Different-Phenotype (%) [4]: 59%
Total Cell Count [4]: 231
Population Apoptotic (%) [5]: 19%
Population Fragmented Nuclei (%) [5]: 8%
Population Healthy Nuclei (%) [5]: 81%
Population Hoechst High Intensity Objects (%) [5]: 4%
Population Membrane Permeable-Phenotype (%) [5]: 0%
Population Mitochondria Different-Phenotype (%) [5]: 31%
Population Mitotic Cells (%) [5]: 80%
Population Normal (%) [5]: 95%
Population Pyknosed Nuclei (%) [5]: 9%
Population Tubulin-Different-Phenotype (%) [5]: 29%
Total Cell Count [5]: 563
Population Apoptotic (%) [6]: 34%
Population Fragmented Nuclei (%) [6]: 11%
Population Healthy Nuclei (%) [6]: 76%
Population Hoechst High Intensity Objects (%) [6]: 6%
Population Mitochondria Different-Phenotype (%) [6]: 54%
Population Mitotic Cells (%) [6]: 65%
Population Normal (%) [6]: 93%
Population Pyknosed Nuclei (%) [6]: 11%
Population Tubulin-Different-Phenotype (%) [6]: 28%
Total Cell Count [6]: 387
Population Apoptotic (%) [7]: 45%
Population Fragmented Nuclei (%) [7]: 8%
Population Healthy Nuclei (%) [7]: 68%
Population Hoechst High Intensity Objects (%) [7]: 7%
Population Membrane Permeable-Phenotype (%) [7]: 0%
Population Mitochondria Different-Phenotype (%) [7]: 77%
Population Mitotic Cells (%) [7]: 54%
Population Normal (%) [7]: 92%
Population Pyknosed Nuclei (%) [7]: 23%
Population Tubulin-Different-Phenotype (%) [7]: 61%
Total Cell Count [7]: 377
Population Apoptotic (%) [8]: 66%
Population Healthy Nuclei (%) [8]: 76%
Population Hoechst High Intensity Objects (%) [8]: 14%
Population Mitochondria Different-Phenotype (%) [8]: 73%
Population Mitotic Cells (%) [8]: 33%
Population Normal (%) [8]: 85%
Population Pyknosed Nuclei (%) [8]: 15%
Population Tubulin-Different-Phenotype (%) [8]: 48%
Total Cell Count [8]: 251
Population Apoptotic (%) [9]: 22%
Population Fragmented Nuclei (%) [9]: 13%
Population Healthy Nuclei (%) [9]: 78%
Population Hoechst High Intensity Objects (%) [9]: 2%
Population Membrane Permeable-Phenotype (%) [9]: 1%
Population Mitochondria Different-Phenotype (%) [9]: 19%
Population Mitotic Cells (%) [9]: 77%
Population Normal (%) [9]: 97%
Population Pyknosed Nuclei (%) [9]: 8%
Population Tubulin-Different-Phenotype (%) [9]: 18%
Total Cell Count [9]: 908
Population Apoptotic (%) [10]: 38%
Population Fragmented Nuclei (%) [10]: 10%
Population Healthy Nuclei (%) [10]: 80%
Population Hoechst High Intensity Objects (%) [10]: 6%
Population Membrane Permeable-Phenotype (%) [10]: 0%
Population Mitochondria Different-Phenotype (%) [10]: 37%
Population Mitotic Cells (%) [10]: 61%
Population Normal (%) [10]: 93%
Population Pyknosed Nuclei (%) [10]: 9%
Population Tubulin-Different-Phenotype (%) [10]: 20%
Total Cell Count [10]: 480
Population Apoptotic (%) [11]: 50%
Population Fragmented Nuclei (%) [11]: 14%
Population Healthy Nuclei (%) [11]: 72%
Population Hoechst High Intensity Objects (%) [11]: 6%
Population Membrane Permeable-Phenotype (%) [11]: 0%
Population Mitochondria Different-Phenotype (%) [11]: 59%
Population Mitotic Cells (%) [11]: 49%
Population Normal (%) [11]: 93%
Population Pyknosed Nuclei (%) [11]: 13%
Population Tubulin-Different-Phenotype (%) [11]: 44%
Total Cell Count [11]: 467
Population Apoptotic (%) [12]: 62%
Population Fragmented Nuclei (%) [12]: 10%
Population Healthy Nuclei (%) [12]: 76%
Population Hoechst High Intensity Objects (%) [12]: 5%
Population Mitochondria Different-Phenotype (%) [12]: 58%
Population Mitotic Cells (%) [12]: 37%
Population Normal (%) [12]: 94%
Population Tubulin-Different-Phenotype (%) [12]: 36%
Total Cell Count [12]: 375
